The values below come from ChEMBL document CHEMBL1137699, “Synthesis, antibacterial and anticonvulsant evaluations of some cyclic enaminones” (Eur J Med Chem, 2009).

Experiment [1] concerns Mus musculus. Kind of experiment: Anticonvulsant activity against maximal electroshock-induced seizures in mouse at 300 mg/kg, ip. Format: functional, organism-based. The arrangement: dose 300 mg/kg. (In the maximal electroshock model the usual endpoint is tonic extension of the hind limbs.)
The subject of experiment [2] is Mus musculus. The experiment is described as follows: Anticonvulsant activity against subcutaneous pentylenetetrazole-induced seizures in mouse at 300 mg/kg, ip. It counts as functional, organism-based. On the set-up: dose 300 mg/kg.
Experiment [3] has as its system Mus musculus. The experiment is described as follows: Anticonvulsant activity against maximal electroshock-induced seizures in mouse at <=100 mg/kg, ip. It counts as functional, organism-based.
In experiment [4] the test system is Mus musculus. The experiment is described as follows: Anticonvulsant activity against subcutaneous pentylenetetrazole-induced seizures in mouse at <=100 mg/kg, ip. Format: functional, organism-based.
Experiment [5] relates to Staphylococcus aureus. Kind of experiment: Antibacterial activity against methicillin-susceptible Staphylococcus aureus clinical isolate after 18 hrs by NCCLS M7-A4 method. It counts as functional. In outline:
(§1)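 Test compounds dissolved in 80% DMSO in water. Clinical isolates came from a MRSA reference laboratory culture collection. Final inoculum 10^7 CFU/ml, incubated 35 °C for 18 h. MIC taken as the lowest concentration completely inhibiting growth. Reference strains S. aureus ATCC 25923, S. epidermidis ATCC 12228 and E. faecalis ATCC 29212 served as test controls.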

The subject of experiment [6] is Staphylococcus. The experiment is described as follows: Antibacterial activity against methicillin-sensitive coagulase-negative Staphylococcus clinical isolate after 18 hrs by NCCLS M7-A4 method. Format: functional. The gist of the method: as §1
Experiment [7] concerns Haemophilus influenzae. The experiment is described as follows: Antibacterial activity against Haemophilus influenzae clinical isolate after 18 hrs by NCCLS M7-A4 method. It counts as functional. In outline: (§2)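 Agar dilution on Mueller–Hinton agar with 5% sheep blood, per NCCLS/CLSI. Compounds were dissolved in 80% DMSO in water and tested over 0.12–16. Incubation was 35 °C for 18 h. MIC was read as the lowest concentration completely inhibiting growth. Line 4 used clinical isolates (n = 7 for H. influenzae).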

For experiment [8], the system named is Streptococcus pneumoniae. Kind of experiment: Antibacterial activity against Streptococcus pneumoniae clinical isolate after 18 hrs by NCCLS M7-A4 method. Format: functional. In outline: as §2
In experiment [9] the test system is Enterococcus. The experiment is described as follows: Antibacterial activity against vancomycin-sensitive Enterococcus clinical isolate after 18 hrs by NCCLS M7-A4 method. Format: functional. In outline:
as §1

The subject of experiment [10] is Escherichia coli. The experiment is described as follows: Antibacterial activity against Escherichia coli ATCC 25922 after 18 hrs by NCCLS M7-A4 method. It counts as functional, organism-based. The gist of the method:
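Reference E. coli strain tested by NCCLS/CLSI agar dilution. Compounds were in 80% DMSO in water over a 0.12–16 dilution range, incubated at 35 °C for 18 h.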

For experiment [11], the system named is Staphylococcus aureus. Kind of experiment: Antibacterial activity against Staphylococcus aureus ATCC 25923 after 18 hrs by NCCLS M7-A4 method. It counts as functional, organism-based. In outline: (§3)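 Agar dilution on Mueller–Hinton agar, following NCCLS (now CLSI) guidance. Test compounds were dissolved in 80% DMSO in water and tested at 0.12 to 16. Plates were incubated at 35 °C for 18 h. The MIC was the lowest concentration giving complete growth inhibition.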

For experiment [12], the system named is Staphylococcus epidermidis. Kind of experiment: Antibacterial activity against Staphylococcus epidermidis ATCC 12228 after 18 hrs by NCCLS M7-A4 method. Format: functional, organism-based. The gist of the method: as §3
In experiment [13] the test system is Enterococcus faecalis. Kind of experiment: Antibacterial activity against Enterococcus faecalis ATCC 29212 after 18 hrs by NCCLS M7-A4 method. It counts as functional, organism-based. In outline: as §3
Experiment [14] concerns Haemophilus influenzae. Kind of experiment: Antibacterial activity against Haemophilus influenzae ATCC 49247 after 18 hrs by NCCLS M7-A4 method. Format: functional, organism-based. The gist of the method:
as §2

The structures appear in SMILES notation. Activity calls are given as the source filed them. The calls are words filed in the database; no cut-off is given here.

With `CCOC(=O)C1C(=O)C=C(N2CCN(c3ccc([N+](=O)[O-])cc3F)CC2)CC1c1ccccc1` (centres undefined), the result in experiment [1] and in experiment [2] was inactive.

In the case of `CCOC(=O)C1C(=O)C=C(Nc2ccc(F)cc2)CC1c1ccccc1` (centres undefined), the result in experiment [1] and in [2] was inactive.

With `CCOC(=O)C1C(=O)C=C(NCCc2ccccc2)CC1C` (centres undefined), the outcome in experiment [3] was Active.

Take `CCOC(=O)C1C(=O)C=C(Nc2cccc(Cl)c2)CC1C` (centres undefined): the outcome in experiment [3] and in experiment [4] was Active.

Regarding `CCOC(=O)C1C(=O)C=C(Nc2ccc(N3CCN(C(=O)OC(C)(C)C)CC3)c(F)c2)CC1c1ccccc1` (centres undefined), the outcome in experiment [1] and in experiment [2] was inactive.

With `COC(=O)C1C(=O)C=C(Nc2ccc(N3CCOCC3)c(F)c2)CC1c1ccccc1` (centres undefined), the result in [1] and in experiment [2] was inactive.

Take `CCOC(=O)C1C(=O)C=C(N2CCN(c3ccc([N+](=O)[O-])cc3F)CC2)CC1C` (centres undefined): the outcome in experiment [1] and in experiment [2] was inactive.

As for `COC(=O)C1C(=O)C=C(N2CCCC2)CC1c1ccccc1` (centres undefined), the result in experiment [1] and in [2] was inactive.

With `COC(=O)C1C(=O)C=C(Nc2ccc(N3CCN(C(=O)OC(C)(C)C)CC3)c(F)c2)CC1c1ccccc1` (centres undefined), the outcome in experiment [1] and in experiment [2] was inactive.

`CCOC(=O)C1C(=O)C=C(Nc2ccccc2)CC1c1ccccc1` (centres undefined): the result in experiment [1] and in experiment [2] was inactive.

Regarding `CCOC(=O)C1C(=O)C=C(Nc2ccc(Br)cc2)CC1C` (centres undefined), the result in experiment [3] and in experiment [4] was Active.

Consider `COC(=O)C1C(=O)C=C(NCCc2ccccc2)CC1c1ccccc1` (centres undefined), for which the result in experiment [1] and in [2] was inactive.

On to `CCOC(=O)C1C(=O)C=C(Nc2ccc(Cl)cn2)CC1c1ccccc1` (centres undefined), for which the result in experiment [1] and in experiment [2] was inactive.

On to `CCOC(=O)C1C(=O)C=C(Nc2ccc(O)cc2)CC1c1ccccc1` (centres undefined), for which the result in [1] and in experiment [2] was inactive.

In the case of `CCOC(=O)C1C(=O)C=C(Nc2ccc(N3CCOCC3)c(F)c2)CC1c1ccccc1` (centres undefined), the result in [1], in experiment [2], in experiment [10], in [11], in [12] and in [13] was inactive. For the same molecule, the result in experiment [14] was inactive. In addition, the MIC in experiment [5], in experiment [6], in [7], in [8] and in [9] was more than 16 µg/mL in each case.

Regarding `CCOC(=O)C1C(=O)C=C(N(CC)CC)CC1c1ccccc1` (centres undefined), the result in [1] and in experiment [2] was inactive.

With `CCN(CC)C1=CC(=O)C(C(=O)OC)C(c2ccccc2)C1` (centres undefined), the result in experiment [1] and in experiment [2] was inactive.

In the case of `COC(=O)C1C(=O)C=C(NC[C@H]2CN(c3ccc(N4CCOCC4)c(F)c3)C(=O)O2)CC1C` (some centres undefined), the result in experiment [1], in experiment [2], in experiment [10], in [11], in [12] and in [13] was inactive. Further, the result in experiment [14] was inactive. Moreover, the MIC in experiment [5], in experiment [6], in experiment [7], in experiment [8] and in experiment [9] was more than 16 µg/mL each time.

Take `CCOC(=O)C1C(=O)C=C(Nc2ccc(Br)cc2)CC1c1ccccc1` (centres undefined): the outcome in [1] and in experiment [2] was inactive.

Take `CCOC(=O)C1C(=O)C=C(NCCCCc2ccccc2)CC1c1ccccc1` (centres undefined): the outcome in [1] and in experiment [2] was inactive.

In the case of `CCOC(=O)C1C(=O)C=C(NC[C@H]2CN(c3ccc(N4CCOCC4)c(F)c3)C(=O)O2)CC1C` (some centres undefined), the result in [1], in experiment [2], in experiment [10], in [11], in [12] and in [13] was inactive. Moreover, in experiment [14], the result was inactive. Further, the MIC in experiment [5], in experiment [6], in experiment [7], in experiment [8] and in experiment [9] was more than 16 µg/mL throughout.

Take `CCOC(=O)C1C(=O)C=C(N2CCOCC2)CC1c1ccccc1` (centres undefined): the outcome in experiment [1] and in experiment [2] was inactive.

Take `CCOC(=O)C1C(=O)C=C(Nc2ccc([N+](=O)[O-])cc2)CC1c1ccccc1` (centres undefined): the result in [1] and in experiment [2] was inactive.

Regarding `COC(=O)C1C(=O)C=C(NCCCCc2ccccc2)CC1c1ccccc1` (centres undefined), the outcome in experiment [1] and in experiment [2] was inactive.

For `COC(=O)C1C(=O)C=C(Nc2ccc(F)cc2)CC1c1ccccc1` (centres undefined), the result in experiment [1] and in experiment [2] was inactive.

For the molecule `COC(=O)C1C(=O)C=C(NC[C@H]2CN(c3ccc(N4CCOCC4)c(F)c3)C(=O)O2)CC1c1ccccc1` (some centres undefined), the outcome in [1], in [2], in experiment [10], in experiment [11], in experiment [12] and in experiment [13] was inactive. Besides, in experiment [14], the result was inactive. Also, the MIC in experiment [5], in experiment [6], in experiment [7], in experiment [8] and in experiment [9] was more than 16 µg/mL in each case.

As to `CCOC(=O)C1C(=O)C=C(NCCc2ccccc2)CC1c1ccccc1` (centres undefined), the result in [1] and in experiment [2] was inactive.

In the case of `COC(=O)C1C(=O)C=C(N2CCN(c3ccc([N+](=O)[O-])cc3F)CC2)CC1c1ccccc1` (centres undefined), the outcome in [1] and in experiment [2] was inactive.

`CCOC(=O)C1C(=O)C=C(NCCCc2ccccc2)CC1c1ccccc1` (centres undefined): the outcome in [1] and in experiment [2] was inactive.

For `COC(=O)C1C(=O)C=C(Nc2ccc(N3CCOCC3)c(F)c2)CC1C` (centres undefined), the outcome in experiment [1] and in experiment [2] was inactive.

Regarding `CCOC(=O)C1C(=O)C=C(Nc2ccc(F)cc2)CC1C` (centres undefined), the result in [3] and in [4] was Active.

In the case of `CCOC(=O)C1C(=O)C=C(Nc2ccc(N3CCOCC3)c(F)c2)CC1C` (centres undefined), the outcome in experiment [1], in experiment [2], in [10], in experiment [11], in experiment [12] and in experiment [13] was inactive. For the same molecule, the result in experiment [14] was inactive. The MIC in experiment [5], in experiment [6], in [7], in experiment [8] and in experiment [9] was more than 16 µg/mL in each case.

On to `COC(=O)C1C(=O)C=C(Nc2ccc(Cl)cn2)CC1c1ccccc1` (centres undefined), for which the outcome in experiment [1] and in [2] was inactive.

In the case of `COC(=O)C1C(=O)C=C(Nc2ccc(N3CCN(C(=O)OC(C)(C)C)CC3)c(F)c2)CC1C` (centres undefined), the outcome in [1] and in experiment [2] was inactive.

In the case of `COC(=O)C1C(=O)C=C(NCCCc2ccccc2)CC1c1ccccc1` (centres undefined), the result in experiment [1] and in experiment [2] was inactive.
